Laboratory results reported in ChEMBL document CHEMBL1649441, “Potency and bactericidal activity of iclaprim against recent clinical gram-positive isolates” (2009).

Assays:
[1] = tested on: Enterococcus faecium; assay: microbe, parasite or virus in culture; conditions: read-out: INH
[2] = tested on: Streptococcus sp. 'group A'; assay: microbe, parasite or virus in culture; conditions: read-out: INH
[3] = tested on: Staphylococcus aureus; assay: microbe, parasite or virus in culture; conditions: read-out: INH
[4] = tested on: Staphylococcus aureus; assay: Antibacterial activity against Methicillin-resistant Staphylococcus aureus assessed as resistant isolates by CLSI broth microdilution method; format: functional
[5] = tested on: Staphylococcus aureus; assay: Antibacterial activity against Methicillin-sensitive Staphylococcus aureus assessed as resistant isolates by CLSI broth microdilution method; format: functional
[6] = tested on: Enterococcus faecium; assay: microbe, parasite or virus in culture; conditions: read-out: INH; remark: listed apart in the source
[7] = tested on: Staphylococcus aureus; assay: microbe, parasite or virus in culture; conditions: read-out: INH; remark: listed apart in the source
[8] = tested on: Staphylococcus aureus; assay: Antibacterial activity against Methicillin-sensitive Staphylococcus aureus assessed as inhibition of bacterial growth at <= 0.008 ug/ml by CLSI broth microdilution method; format: functional
Method in brief: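 Recent clinical isolates from skin/soft tissue, bloodstream and respiratory specimens. Tested by broth microdilution per CLSI M7-A7 and M100-S18, with the appropriate quality controls. The thymidine content of the test medium was assessed to rule out artifactual inhibition.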

[9] = tested on: Enterococcus faecalis; assay: Antibacterial activity against Enterococcus faecalis assessed as inhibition of bacterial growth at 0.015 ug/ml by CLSI broth microdilution method; format: functional
Method in brief: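 Clinical isolates from skin/soft tissue, bloodstream and respiratory specimens were tested by broth microdilution per CLSI M7-A7 and M100-S18, with quality controls. Values are the number of isolates inhibited at each concentration, or MIC / percent susceptible. Highest concentration tested was 8 µg/ml for iclaprim and trimethoprim-sulfamethoxazole, and 64 µg/ml for trimethoprim.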

[10] = tested on: Enterococcus faecium; assay: Antibacterial activity against Enterococcus faecium assessed as inhibition of bacterial growth at <= 0.008 ug/ml by CLSI broth microdilution method; format: functional

Row | SMILES | inhibition at 32 µg/mL [1] [%] | inhibition at 16 µg/mL [2] [%] | inhibition at 32 µg/mL [3] [%] | Activity [4] [%] | Activity [5] [%] | inhibition at 64 µg/mL [6] [%] | inhibition at 32 µg/mL [7] [%] | inhibition (INH) [8] [%] | inhibition at 0.015 µg/mL [9] [%] | inhibition (INH) [10] [%]
1 | COc1cc(Cc2cnc(N)nc2N)cc(OC)c1OC [TRIMETHOPRIM] | 55.1 | 100 | 94.1 | 7.1 | 1.3 | 60.7 | 98.7 |  |  | 
2 | COc1cc(Cc2cnc(N)nc2N)c2c(c1OC)OC(C1CC1)C=C2 (stereo not given) |  |  |  |  |  |  |  | 0.1 | 57.7 | 33.7
